Experimental findings from ChEMBL document CHEMBL6134766, “Design, synthesis, and evaluation of benzhydrylpiperazine-based novel dual COX-2/5-LOX inhibitors with anti-inflammatory and anti-cancer activity” (RSC Med Chem, 2025) are described below.

The subject of series [1] is Drosophila. The experiment in a line: Toxicity in wild-type Drosophila assessed as eclosion rate at 10 uM, po via food to female and male flies and measured in F1 generation flies after 15 days. The format is organism-based. To be noted: in vivo, 360 h, time 15 day. In short, it runs like this:
(§1)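 Ten virgin female and male Oregon R+ flies crossed on food containing compound (1, 10, 50, 100 or 200 μM), held at 24 ± 1 °C; F1 generation followed 15 days; percent eclosion versus untreated controls; Dunnett's multiple comparisons.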

The next series concerns A549. Description: Cytotoxicity against human A549 cells assessed as growth inhibition incubated for 48 hrs by SRB assay. To be noted: A549, 48 h. A general note: In SRB staining, fixed cells bind dye roughly in proportion to their protein.
Series [2] in a line: Cmax in male Wistar rat at 10 mg/kg, po measured up to 24 hrs by HPLC analysis. The format is ADME, organism-based. To be noted: in vivo. In short, it runs like this:
(§2)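 Overnight-fasted male Wistar rats, 200–250 g, single 10 mg kg−1 p.o. in 0.3% sodium CMC; blood at 0, 0.5, 1, 2, 4, 8, 16, 24 h into heparin tubes; plasma MeOH-extracted, HPLC (MeOH:H2O 85:15, 254 nm) against calibration curve; extravascular non-compartmental analysis; mean ± SD (n = 3).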

Series [3] concerns Drosophila. Description: Toxicity in wild-type Drosophila assessed as eclosion rate at 1 uM, po via food to female and male flies and measured in F1 generation flies after 15 days. The class given is organism-based. The conditions noted are these: in vivo, 360 h, time 15 day. In outline:
as §1

Series [4] can be described thus: MRT in male Wistar rat at 10 mg/kg, po measured up to 24 hrs by HPLC analysis. The class given is ADME, organism-based. The conditions noted are these: in vivo. In outline: as §2
A short description of series [5]: Tmax in male Wistar rat at 10 mg/kg, po measured up to 24 hrs by HPLC analysis. The class given is ADME, organism-based. To be noted: in vivo. In short, it runs like this:
as §2

In series [6] the test system is Drosophila. Description: Anti-cancer activity in Drosophila harboring UAS-Ras V12 mutant assessed as increase in early pupal developmental differentiation at 10 to 50 uM, po. The format is functional, organism-based. To be noted: dose 10-50 µM. In short, it runs like this:
(§3)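 UAS-RasV12 glial glioblastoma model (repo-GAL4/UAS-RasV12) in Drosophila, with Oregon R+ wild-type flies as control. Flies reared at 24 ± 1 °C on standard corn food containing compound at 10 or 50 μM. Percent of animals at each developmental stage (third instar larva, pupa) scored. Significance by Tukey's multiple comparisons test.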

Series [7] in a line: Toxicity in wild-type Drosophila assessed as lethal dose administered orally via food to female and male flies and measured in F1 generation flies after 15 days. The format is organism-based. The conditions noted are these: both, in vivo, route po, time 15 day, read-out: LD50. In short, it runs like this: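 Wild-type Oregon R+ flies (10 virgin females and males) were crossed on standard food containing 1, 10, 50, 100 or 200 μM compound and kept at 24 ± 1 °C. The F1 generation was followed for 15 days, scoring percent adult eclosion against an untreated control. LD50 was derived from the eclosion data, with Dunnett's test.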

Series [8] relates to Drosophila. The experiment in a line: Anti-cancer activity in Drosophila harboring UAS-Ras V12 mutant assessed as rescue of third instar larval lethality at 10 to 50 uM, po. The class given is functional, organism-based. The conditions noted are these: dose 10-50 µM. In outline: as §3
A short description of series [9]: Half life in male Wistar rat at 10 mg/kg, po measured up to 24 hrs by HPLC analysis. The class given is ADME, organism-based. To be noted: in vivo. In outline: as §2
A short description of series [10]: AUC (0 to 24 hrs) in male Wistar rat at 10 mg/kg, po measured up to 24 hrs by HPLC analysis. The conditions noted are these: in vivo. The format is ADME, organism-based. In outline:
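Healthy male Wistar rats (200–250 g, n = 5), fasted overnight, given a single oral dose of 10 mg kg−1 in 0.3% sodium CMC. Blood collected under anaesthesia at 0, 0.5, 1, 2, 4, 8, 16 and 24 h into heparinized tubes. Plasma extracted with MeOH and analysed by HPLC (MeOH:H2O 85:15, detection at 254 nm) against a standard calibration curve. Parameters from a non-compartmental extravascular model.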

Series [11] has as its system Drosophila. Description: Toxicity in wild-type Drosophila assessed as reduction in eclosion rate at 200 uM, po via food to female and male flies and measured in F1 generation flies after 15 days. The format is organism-based. Details: scale not given: the % may be the effect or the level left. The conditions noted are these: in vivo, 360 h, time 15 day. In outline:
as §1

The subject of series [12] is Drosophila. Description: Anti-cancer activity in Drosophila harboring UAS-Ras V12 mutant assessed as improvement in pupal development at 10 uM, po. The format is functional, organism-based. In outline: as §3
In the next series the test system is MIA PaCa-2. The experiment in a line: Cytotoxicity against human MIA PaCa-2 cells assessed as growth inhibition incubated for 48 hrs by SRB assay. To be noted: MIA PaCa-2, 48 h.
Another series deals with COLO 205. Description: Cytotoxicity against human COLO 205 cells assessed as growth inhibition incubated for 48 hrs by SRB assay. The conditions noted are these: COLO 205, 48 h.
Series [13] has as its system Drosophila. The experiment in a line: Toxicity in wild-type Drosophila assessed as eclosion rate at 100 uM, po via food to female and male flies and measured in F1 generation flies after 15 days. The class given is organism-based. The conditions noted are these: in vivo, 360 h, time 15 day. In outline: as §1

Calls of active or inactive are those of the source. The calls are words filed in the database; no cut-off is given here.

Broadly, the GI50 is the concentration that inhibits growth by half. Usually Cmax stands for the maximum level reached in the sampled fluid or tissue. By MRT is commonly meant a mean duration of stay, worked out from the concentration-time curve. Broadly, the Tmax is the time from dosing to the highest level. A word on the half-life: it is the time in which the quantity being followed falls by half.

On to `Clc1ccc(-c2nnc(CN3CCN(C(c4ccccc4)c4ccc(Cl)cc4)CC3)o2)cc1` (stereo unspecified), for which the Activity in the series on Drosophila [1] is given as ~ 84%; in the series on Drosophila [3] it was ~ 92%; in the series with Drosophila [11] it was 24%; in the series on Drosophila [13] it was less than 50%. Moreover, the figures for the 50% growth inhibitory concentration (GI50) in the series on A549, with MIA PaCa-2 and in the series with COLO 205 were 731 nM, 2320 nM and 1220 nM, respectively. In [2], this compound showed a Cmax of 10300 ng/mL. Besides, the MRT in [4] was 3.42 h. Besides, the time of peak concentration (Tmax) in [5] was 3 h. For the same compound, the outcome in the series on Drosophila [6], in the series on Drosophila [8] and in the series with Drosophila [12] was Active. The LC50 at 360 h in series [7] came out at 100000 nM. The compound also gave a half-life in [9] of 2.11 h. Also, the AUC in [10] turned out to be 32.06 µg/mL/h.
